{
  "source": "paper PMC4976638",
  "about": "(Biochemistry, 2016)",
  "key": {"[1]": {"target": "T1, apoE4 (Homo sapiens, UniProt P02649, C130R)", "T1 sequence (P02649 19-317 C130R)": "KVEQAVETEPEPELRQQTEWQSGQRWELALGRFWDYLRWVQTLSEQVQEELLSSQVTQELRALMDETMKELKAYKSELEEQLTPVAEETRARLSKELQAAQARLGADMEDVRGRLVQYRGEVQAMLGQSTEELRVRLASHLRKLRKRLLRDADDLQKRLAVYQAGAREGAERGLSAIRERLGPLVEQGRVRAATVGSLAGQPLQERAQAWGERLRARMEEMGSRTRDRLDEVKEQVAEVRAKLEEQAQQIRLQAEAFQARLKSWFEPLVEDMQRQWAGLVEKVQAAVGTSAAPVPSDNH", "test": "SYPRO Orange displacement titration, apoE4", "format": "binding", "settings": "Apparent dissociation constant Kd, Using SYPRO Orange, PBS pH 7.4, 25 °C", "how_it_was_run": "(§1)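 Adding apoE to SYPRO Orange increases its fluorescence and shifts the emission maximum to 575 nm. After a 1 h room-temperature protein preincubation, test compound was titrated stepwise and the decrease in SYPRO Orange fluorescence was fitted for an apparent Kd. Buffer: 10 mM phosphate pH 7.4, 150 mM NaCl, 1 mM DTT, 1 mM EDTA, 25 °C.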"}, "[2]": {"target": "T1, apoE4", "test": "Differential hydrogen-deuterium exchange MS, apoE4", "format": "binding", "settings": "1 μM WT apoE4, 25 μM EZ-482, 25 °C"}, "[3]": {"target": "apoE4 (Homo sapiens, UniProt P02649, C130R/S157C)", "sequence (P02649 19-317 C130R/S157C)": "as the sequence (P02649 19-317 C130R) above, with S139C counted along it", "format": "binding", "how_it_was_run": "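Alexa488-maleimide labelled the apoE4 S139C mutant after 20 mM DTT reduction (1–2 h, 37 °C), with a 10-fold molar dye excess overnight at 4 °C (>90% labelling). Labelled protein was preincubated 1 h at room temperature, then titrated stepwise with test compound to follow fluorescence decrease. Unlabelled apoE3 was then added. Buffer: 10 mM phosphate pH 7.4, 150 mM NaCl, 1 mM DTT, 1 mM EDTA, 25 °C.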"}, "[4]": {"target": "apoE3 (Homo sapiens, UniProt P02649, A303C)", "sequence (P02649 19-317 A303C)": "as the sequence (P02649 19-317 C130R) above, with R112C, A285C counted along it", "test": "Fluorescence of TMR-labeled apoE3", "format": "binding", "how_it_was_run": "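ApoE3 A285C was labelled with TMR maleimide (dye:protein 1:1; native Cys112 possibly also labelled). It was preincubated 1 h at room temperature, then titrated stepwise with test compound while fluorescence was monitored to derive an apparent Kd. Buffer: 20 mM HEPES pH 7.4, 150 mM NaCl, 1 mM DTT, 1 mM EDTA, 25 °C.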"}, "[5]": {"target": "T1, apoE4", "test": "Analytical ultracentrifugation sedimentation velocity", "settings": "10 μM apoE4, 10 or 20 μM EZ-482, PBS", "how_it_was_run": "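Recombinant apoE4 was expressed in E. coli BL21(DE3) as a His-tagged thioredoxin fusion, cleaved with PreScission protease (leaving N-terminal Gly-Pro), and dialysed into PBS. For sedimentation velocity, 10 μM apoE4 was run with 0, 10 or 20 μM test compound in PBS in a double-sector centerpiece (1.2 cm path), with absorbance at 290 nm recorded in continuous mode.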"}, "[6]": {"target": "T2, apoE3 (Homo sapiens, UniProt P02649)", "T2 sequence (P02649 19-317)": "as the sequence (P02649 19-317 C130R) above, with R112C counted along it", "test": "SYPRO Orange displacement titration, apoE3", "format": "binding", "settings": "Apparent dissociation constant Kd, Using SYPRO Orange, PBS pH 7.4, 25 °C", "how_it_was_run": "as §1"}, "[7]": {"target": "T2, apoE3", "test": "Quenching of ANS fluorescence, apoE3", "format": "binding", "settings": "Apparent dissociation constant Kd, Using ANS, PBS pH 7.4, 25 °C", "how_it_was_run": "(§2)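 Unlabelled apoE raises ANS fluorescence. Test compound was titrated stepwise into the apoE–ANS mixture after a 1 h room-temperature protein preincubation, and quenching of ANS fluorescence gave an apparent Kd. Buffer: 10 mM phosphate pH 7.4, 150 mM NaCl, 1 mM DTT, 1 mM EDTA, 25 °C.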"}, "[8]": {"target": "T2, apoE3", "test": "Differential hydrogen-deuterium exchange MS, apoE3", "format": "binding", "how_it_was_run": "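ApoE3 stock (10 μM in PBS, 2 mM DTT) was incubated 2 h at 25 °C with test compound […]; controls had 2% DMSO. Exchange ran in D₂O PBS (pD 7.4, 25 °C, 30 s–30 min), with 1 μM apoE and 25 μM compound. Quench used fungal XIII/urea/formic acid on ice, then pepsin digestion, C18 LC and ESI-QTOF MS. Duplicates; 48 h back-exchange correction.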"}, "[9]": {"target": "T1, apoE4", "test": "Quenching of ANS fluorescence, apoE4", "format": "binding", "how_it_was_run": "as §2"}, "[10]": {"test": "Solubility in DMSO", "format": "physicochemical"}},
  "data": [
    {"smiles": "Cn1nc(CC(=O)Nc2cc(S(=O)(=O)Nc3cccc(Cl)c3)ccc2O)c2ccccc2c1=O", "note": "[EZ-482, N-{5-[(3-chlorophenyl)sulfamoyl]-2-hydroxyphenyl}-2-(3-methyl-4-oxo-3,4-dihydrophthalazin-1-yl)acetamide]", "values": [
      {"measurement": "Kd", "setting": "[1]", "result": "7.6 ± 0.4", "unit": "µM"},
      {"measurement": "Binding site by HDX protection, apoE4", "setting": "[2]", "result": "Large protection was observed only in the C-terminal domain (229–235/234–243 and 258–265)"},
      {"measurement": "Kd", "setting": "[3]", "result": 7.5, "unit": "µM"},
      {"measurement": "Kd", "setting": "[4]", "result": "7 ± 0.35", "unit": "µM"},
      {"measurement": "Effect on distribution of apoE oligomers", "setting": "[5]", "result": "essentially unaffected"},
      {"measurement": "Kd", "setting": "[6]", "result": "7.3 ± 0.53", "unit": "µM"},
      {"measurement": "Kd", "setting": "[7]", "result": "5.6 ± 0.7", "unit": "µM"},
      {"measurement": "N-terminal allosteric effect by HDX, apoE3", "setting": "[8]; 1 μM WT apoE3, 25 μM EZ-482, 25 °C", "result": "apoE3 N-terminal remained unaffected"},
      {"measurement": "Binding site by HDX protection, apoE3", "setting": "[8]; 1 μM WT apoE3, 25 μM EZ-482 or 1X SYPRO Orange, 25 °C", "result": "Large protection was observed only in the C-terminal domain (229–235/234–243 and 258–265)"},
      {"measurement": "Kd", "setting": "[9]", "result": "7.5 ± 1", "unit": "µM"},
      {"measurement": "Solubility in DMSO", "setting": "[10]", "result": "reasonably soluble in DMSO"}
    ]}
  ]
}
